Results as given in ChEMBL document CHEMBL4339190, “2,6-Disubstituted imidazo[2,1-b][1,3,4]thiadiazole derivatives as potent staphylococcal biofilm inhibitors” (Eur J Med Chem, 2019).
Activity calls are given as the source filed them. The calls are words filed in the database; no cut-off is given here.

Key:
Staphylococcus aureus [1] = test: Antibiofilm activity against Staphylococcus aureus ATCC 6538 assessed as inhibition of biofilm formation at 100 ug/ml incubated for 24 hrs by crystal violet-staining based assay; type: functional; conditions: ATCC 6538, 24 h
[2] = test system: Staphylococcus epidermidis; test: Antibiofilm activity against Staphylococcus epidermidis ATCC 12228 incubated for 24 hrs by crystal violet-staining based assay; type: functional
Outline: (§1)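 Biofilm prevention: 0.5 McFarland inoculum (2.5 µL) in 100 µL TSB with 2% w/v glucose, compound present from the start over 100–0.1 µg/mL, 37 °C 24 h. Washed with PBS, stained 0.1% w/v crystal violet 30 min, eluted with 33% v/v acetic acid, read at 570 nm. BIC50 (50% inhibition versus untreated control) derived by linear regression; triplicate, repeated at least twice.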

Staphylococcus aureus [3] = test: Antimicrobial activity against Staphylococcus aureus ATCC 25923 assessed as growth inhibition of planktonic forms incubated for 24 hrs; type: organism-based; conditions: in vitro
Outline: (§2)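 Broth microdilution in tryptic soy broth. Two-fold series 100 to 0.75 μg/mL made from a 1 mg/mL stock in 0.9% NaCl. Inoculum ~10⁶ cfu/mL taken from a 24 h culture, 37 °C 24 h.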

Staphylococcus aureus [4] = test: Antimicrobial activity against Staphylococcus aureus ATCC 6538 assessed as growth inhibition of planktonic forms incubated for 24 hrs; type: organism-based; conditions: in vitro; outline: as §2
Pseudomonas aeruginosa [5] = test: Antimicrobial activity against Pseudomonas aeruginosa ATCC 15442 assessed as growth inhibition of planktonic forms incubated for 24 hrs; type: organism-based; conditions: in vitro; outline: as §2
Pseudomonas aeruginosa [6] = test: Antibiofilm activity against Pseudomonas aeruginosa ATCC 15442 assessed as inhibition of biofilm formation at 100 ug/ml incubated for 24 hrs by crystal violet-staining based assay; type: functional; conditions: ATCC 15442, 24 h
Escherichia coli [7] = test: Antimicrobial activity against Escherichia coli ATCC 25922 assessed as growth inhibition of planktonic forms incubated for 24 hrs; type: organism-based; conditions: in vitro; outline: as §2
Staphylococcus aureus [8] = test: Antibiofilm activity against Staphylococcus aureus ATCC 25923 assessed as inhibition of biofilm formation at 100 ug/ml incubated for 24 hrs by crystal violet-staining based assay; type: functional; conditions: ATCC 25923, 24 h
Escherichia coli [9] = test: Antibiofilm activity against Escherichia coli ATCC 25922 assessed as inhibition of biofilm formation at 100 ug/ml incubated for 24 hrs by crystal violet-staining based assay; type: functional; conditions: ATCC 25922, 24 h
[10] = test system: Staphylococcus epidermidis; test: Antimicrobial activity against Staphylococcus epidermidis ATCC 12228 assessed as growth inhibition of planktonic forms incubated for 24 hrs; type: organism-based; conditions: in vitro; outline: as §2
Staphylococcus aureus [11] = test: Antibiofilm activity against Staphylococcus aureus ATCC 6538 incubated for 24 hrs by crystal violet-staining based assay; type: functional; outline: as §1
Escherichia coli [12] = test: Antibiofilm activity against Escherichia coli ATCC 25922 incubated for 24 hrs by crystal violet-staining based assay; type: functional; outline: as §1
Staphylococcus aureus [13] = test: Antibiofilm activity against Staphylococcus aureus ATCC 25923 incubated for 24 hrs by crystal violet-staining based assay; type: functional; outline: as §1
Pseudomonas aeruginosa [14] = test: Antibiofilm activity against Pseudomonas aeruginosa ATCC 15442 incubated for 24 hrs by crystal violet-staining based assay; type: functional; outline: as §1
Bacteria = test: Inhibition of recombinant bacterial SrtA at 100 uM using 5-FAM/QXL 520 Sortase as substrate preincubated for 10 mins followed by substrate addition and measured every 5 mins for 60 mins by fluorescence assay
Outline: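 FRET kit assay: 2.5 µg/ml recombinant SrtA, 4 µM fluorescent peptide substrate, compound at 100 µM in 1% DMSO. Compound and enzyme added first, then substrate. Fluorescence (Ex/Em 490/520 nm) recorded every 5 min for 60 min. Substrate without enzyme served as negative control and 4-(hydroxymercuri)benzoic acid as positive control.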

inhibition (Bacteria) | Compound | inhibition at 100 µg/mL (Staphylococcus aureus [1]) [%] | MBIC50 [2] | inhibition [2] | MIC (Staphylococcus aureus [3]) [µg/mL] | MIC (Staphylococcus aureus [4]) [µg/mL] | MIC (Pseudomonas aeruginosa [5]) [µg/mL] | inhibition at 100 µg/mL (Pseudomonas aeruginosa [6]) [%] | MIC (Escherichia coli [7]) [µg/mL] | inhibition at 100 µg/mL (Staphylococcus aureus [8]) [%] | inhibition at 100 µg/mL (Escherichia coli [9]) [%] | MIC [10] [µg/mL] | MBIC50 (Staphylococcus aureus [11]) | inhibition (Staphylococcus aureus [11]) | MBIC50 (Escherichia coli [12]) | MBIC50 (Staphylococcus aureus [13]) | MBIC50 (Pseudomonas aeruginosa [14]) | MBIC90 (Staphylococcus aureus [11]) [µg/mL] | inhibition (Escherichia coli [12]) | inhibition (Staphylococcus aureus [13])
 | Br.Cn1cc(-c2nn3cc(-c4ccccc4)nc3s2)c2cc(Br)ccc21 | < 15 | 21.6 µM | Dose-dependent effect | > 100 | > 100 | > 100 | < 15 | > 100 | < 15 | < 15 | > 100 |  |  |  |  |  |  |  | 
 | Cn1cc(-c2nn3cc(-c4ccc(F)cc4)nc3s2)c2cc(Cl)ccc21 |  | 17 µM | Dose-dependent effect | > 100 | > 100 | > 100 | < 15 | > 100 | < 15 | < 15 | > 100 | 50.4 µM | Dose-dependent effect |  |  |  |  |  | 
 | Br.Brc1ccc2[nH]cc(-c3nn4cc(-c5ccccc5)nc4s3)c2c1 |  | inactive |  | > 100 | > 100 | > 100 |  | > 100 |  |  | > 100 | inactive |  | inactive | inactive | inactive |  |  | 
 | Br.COc1cccc(-c2cn3nc(-c4c[nH]c5ccc(Br)cc45)sc3n2)c1 |  | inactive |  | > 100 | > 100 | > 100 |  | > 100 |  |  | > 100 | inactive |  | inactive | inactive | inactive |  |  | 
 | Cn1cc(-c2nn3cc(-c4ccc([N+](=O)[O-])cc4)nc3s2)c2cc(Cl)ccc21 |  | 78 µM | Dose-dependent effect | > 100 | > 100 | > 100 | < 15 | > 100 | < 15 | < 15 | > 100 | 33 µM | Dose-dependent effect |  |  |  |  |  | 
 | Br.Fc1ccc(-c2cn3nc(-c4c[nH]c5ccc(Br)cc45)sc3n2)cc1 |  | inactive |  | > 100 | > 100 | > 100 |  | > 100 |  |  | > 100 | inactive |  | inactive | inactive | inactive |  |  | 
inactive | Br.COc1ccc(OC)c(-c2cn3nc(-c4c[nH]c5ccc(Cl)cc45)sc3n2)c1 |  | 18.9 µM | Dose-dependent effect | > 100 | > 100 | > 100 | < 15 | > 100 |  |  | > 100 | 0.5 µM | Dose-dependent effect | 91.5 µM | 24.2 µM |  | 16.2 | Dose-dependent effect | Dose-dependent effect
 | COc1ccc(OC)c(-c2cn3nc(-c4cn(C)c5ccc(Cl)cc45)sc3n2)c1 |  | 8.1 µM | Dose-dependent effect | > 100 | > 100 | > 100 | < 15 | > 100 |  | < 15 | > 100 | 69.4 µM | Dose-dependent effect |  | 163 µM |  |  |  | Dose-dependent effect
